Hits are enriched below; roughly 1.9% of the tested compounds scored in any of these assays.
Jurkat tox 60K: cytotoxic compounds reducing Jurkat cell viability. Jurkat E6.1 viability, ATP luminescence, 48 h. inhibition, % at 4 µM. 1.2% of 56,000 active;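 active = inhibition above the mean inhibition of all tested compounds plus 3 SD, cut at about 28% in these data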
SK-BR-3 tox 24h: SK-BR-3 proliferation inhibitors | SK-BR-3 viability, CellTiter-Glo ATP luminescence, 24 h; stronger effect = lower value | viability, % at 10 µM | 0.47% of 41,000 active | AID 847;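 active = viability at or below the median of all test compounds minus 3 SD, in both replicates if run twice, cut at about 45% in these data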;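 note: 100% = median untreated cell wells and 0% = median positive control drug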
S1P1 ag-PAM: agonists and agonism potentiators of human S1P1 receptor. P21453. S1P1 CRE-bla cells, forskolin, beta-lactamase FRET, potentiator mode; S1P1 agonist co-added at EC20, 2 nM; 100% = saturating reference agonist, 0% = basal. activation, % at 9.5 µM. 0.57% of 56,000 active;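 active = activation above a cutoff set at the mean activation of all tested compounds plus 3 SD, cut at about 54% in these data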;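 note: forskolin at 4 µM as EC80 and the EC20 agonist is SEW2871; 100% = SEW2871 at its EC100 plus forskolin at EC80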
Target sequence (P21453 whole entry, looked up): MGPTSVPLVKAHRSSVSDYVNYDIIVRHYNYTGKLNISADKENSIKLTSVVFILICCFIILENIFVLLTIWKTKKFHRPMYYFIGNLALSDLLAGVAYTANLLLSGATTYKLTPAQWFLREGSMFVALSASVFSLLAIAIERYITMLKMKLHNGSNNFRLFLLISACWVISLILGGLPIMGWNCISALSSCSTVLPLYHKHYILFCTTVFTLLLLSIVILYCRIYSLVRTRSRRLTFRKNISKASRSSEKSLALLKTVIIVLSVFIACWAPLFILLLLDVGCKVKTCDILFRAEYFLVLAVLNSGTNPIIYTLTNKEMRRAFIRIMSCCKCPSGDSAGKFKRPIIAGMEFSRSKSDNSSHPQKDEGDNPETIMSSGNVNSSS
HEK293 NFkB inh: lowers PMA/ionomycin-induced NF-kB signal in HEK293 cells; HEK-293 NF-kB luciferase reporter, luminescence; inhibition, % at 3 µM; 0.21% of 62,000 active; AID 465;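 active = inhibition above the mean of all tested compounds plus 3 SD, cut at about 40% in these data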;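 note: 0% = stimulated DMSO wells and 100% = 10 µM reference inhibitor 5653914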
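System – HEK-293 cells with stable firefly luciferase reporter driven by four HIV NF-kB elements · Doses – one dose, 3 µM · Schedule – 1 h compound pre-incubation, 16 h PMA/ionomycin at 37 °C · Technique – luminescence from luciferase substrate reagent · Measure – percent inhibition normalized per plate to DMSO and reference-inhibitor controls · Replicates – tested once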
Active calls of the source: *; / = not tested or not shown.

SMILES	Jurkat tox 60K	SK-BR-3 tox 24h	S1P1 ag-PAM	HEK293 NFkB inh
COc1cc(C(=O)N2CCN(c3ncnc4sc(C)c(C)c34)CC2)cc(OC)c1OC	76*	81	37	26
Cc1ccc(Nc2cc(C)nn2-c2nc(C)cc(=O)[nH]2)cc1	94*	130	-12	68*
CCN(Cc1ccccc1)S(=O)(=O)c1ccc(C(=O)Nc2nnc(C3CC3)o2)cc1	101*	/	18	3
O=S(=O)(c1cccs1)N1CCN(CC(O)COc2cc(Cl)ccc2Cl)CC1 (stereo not drawn)	25	/	66*	15
O=C(CN1C(=O)c2ccccc2C1=O)OCN1C(=O)c2ccccc2C1=O	/	83	6	/
CCOc1ccc2nc(N3CCC(C(=O)N4CCN(c5ccccn5)CC4)CC3)sc2c1	35*	/	20	10
Fc1cccc(Cl)c1CSc1nnc(COc2cccc3cccnc23)o1	/	/	/	10
O=c1c2ccccc2cnn1-c1nc2ccccc2s1	2	/	24	77*
Cc1cc(C)n(-c2nc3ccccc3c(=O)n2OCc2ccc(F)cc2)n1	-6	40*	22	11
CCN(CC)CCCNC(CC(=O)O)C(=O)O (stereo not drawn)	-6	48	0	16
CCn1c2ccccc2c2cc(Nc3cc(C)nc4ncnn34)ccc21	99*	/	-100	47*
Cc1cc(C)nc(N2CCC(C(=O)NCCc3ccc(F)cc3)CC2)n1	4	83	-16	52*
CC(C)(C)c1ccc(C(=O)NCc2cccnc2)cc1	4	/	1	10
COc1ccccc1-n1cnc(N)c1C(C)=O	-4	90	7	15
CCOC(=O)N1CCN(C(=O)c2csc3c2CCCCC3)CC1	-8	/	-8	9
CCOC(=O)c1[nH]c(C)c(C(=O)Nc2ccc(C)cc2C)c1C	93*	/	25	24
CCOc1ccc(OCc2cccc(C(=O)N3CCCC3)c2)cc1	-1	84	/	-3
COc1cccc(C2=NOC(C(=O)NCc3ccc(F)cc3)C2)c1 (stereo not drawn)	-5	/	4	-2
COc1ccc(OCc2cccc(C(=O)O)c2)cc1	12	92	9	94*
CCOC(=O)CS(=O)(=O)c1nc(-c2ccc(F)cc2)cc(C(F)(F)F)n1	34*	26*	-34	14
CCOC(=O)c1[nH]c(C)c(C(=O)Nc2ccccc2F)c1C	89*	/	11	4
CC(=O)c1c(N2CCN(Cc3ccccc3)CC2)[nH]c(-c2ccccc2)nc1=S	38*	/	-22	20
NC(=O)CSc1nnc2n(-c3ccccc3)c(=O)c3c4c(sc3n12)CCCCC4	/	32*	-5	/
O=C(Nc1nc(-c2cccs2)cs1)c1ccc(S(=O)(=O)N2CCCC2)cc1	21	/	16	22
O=C(Cc1nn[nH]n1)NCc1ccccc1Cl	-2	89	-10	11
SMILES	Jurkat tox 60K	SK-BR-3 tox 24h	S1P1 ag-PAM	HEK293 NFkB inh
COc1ccc2[nH]c3nc(SCc4nnc(-c5ccc(C)cc5)o4)nnc3c2c1	2	76	-30	12
CCn1c(SCC(=O)NCc2ccco2)nc2c1c(=O)n(C)c(=O)n2C	-1	42*	1	2
Nc1nonc1-c1nc2ccccc2n1Cc1ccccc1	89*	89	/	13
COc1cc(NS(=O)(=O)c2ccc3c(c2)oc(=O)n3C)cc(OC)c1OC	40*	/	0	5
CCCCOc1ccc(S(=O)(=O)Nc2cccnc2)cc1	15	129	85*	13
CCN(C(=O)c1c(OC)cccc1OC)c1nnc(-c2cccnc2)s1	7	77	-4	19
COc1ccc(C(C(=O)OC(C)CN(C)C)c2ccccc2)cc1 (stereo not drawn)	0	/	-8	12
CCOC(=O)CCS(=O)(=O)c1nc(-c2ccccc2)cc(C(F)(F)F)n1	68*	61	/	10
COCCOC(=O)c1[nH]c2c(c1C)C(=O)CC(c1ccco1)C2 (stereo not drawn)	92*	/	-4	39
CCOc1ncccc1C(=O)OCC(=O)N1CC(=O)Nc2ccccc21	-7	/	-20	9
Nc1nc2sc3c(c2cc1C(=O)N1CCOCC1)CCCC3	-2	/	-6	15
CCOC(=O)N1CCN(Cc2nc3c(c(=O)n(C)c(=O)n3C)n2CCCc2ccccc2)CC1	9	77	-1	5
COc1ccc(CCC(=O)Nc2nc3c(s2)CN(C)CC3)cc1OC	5	/	6	17
COc1ccccc1-c1cc(C(=O)Nc2cc(C)nn2-c2ccccc2)no1	89*	67	65	28
O=C(Nc1ccc(N2CCOCC2)c(Cl)c1)c1cccnc1	3	/	-3	10
O=C(CSc1nnc(-c2ccccc2)n1Cc1ccccc1)N1CCOCC1	4	/	-4	9
CCOC(=O)c1nnn(-c2nonc2N)c1CSc1ccccn1	-8	52	-24	-2
Nc1ccc(Cl)cc1/C(=N/O)c1ccccc1	/	97	2	/
CCOC(=O)Nc1ccc2c(c1)Nc1ccccc1S2	12	82	29	6
Cc1ccc(-n2ncc3c(NCc4ccco4)ncnc32)c(C)c1	5	/	-1	-7
CCNc1nc(NC(C)C)nc(NS(=O)(=O)c2ccc(Cl)cc2)n1	9	42*	-6	17
CCNc1nc2c(c(=O)n(C)c(=O)n2C)n1Cc1ccc(Cl)cc1	58*	/	61*	15
O=C(CN1C(=O)NC2NC(=O)NC21)NC1CCCCC1 (stereo not drawn)	-1	/	-10	-4
N#CCSc1nc2scc(-c3cccs3)c2c(=O)n1CCc1ccccc1	-1	/	-7	7
CCN(CC)S(=O)(=O)c1ccc(C(=O)Nc2ccc3c(c2)OCCO3)cc1	-4	/	20	12
SMILES	Jurkat tox 60K	SK-BR-3 tox 24h	S1P1 ag-PAM	HEK293 NFkB inh
CCOC(=O)N1CCN(C(=O)c2ccc3c(c2)sc2nc(-c4ccc(OC)cc4)cn23)CC1	-3	/	14	7
COc1cccc(NC(=O)CSc2nc3c(c(=O)n2C)SC(C)C3)c1 (stereo not drawn)	6	/	-6	8
Cc1sc2ncnc(N3CCN(c4ncccn4)CC3)c2c1C	8	84	10	14
Cc1nnc(NC(=O)c2ccc(S(=O)(=O)N(C)Cc3ccccc3)cc2)o1	11	31*	8	20
CCc1nnc(NC(=O)c2cccc(C(=O)Nc3nnc(CC)s3)n2)s1	20	42*	10	12
COCCOC(=O)c1[nH]c2c(c1C)C(=O)CC(c1ccccc1)C2 (stereo not drawn)	/	/	/	30
CN(C)c1ccc(NC(=O)CSc2nc3ccccc3c(=O)n2C2CCCCC2)cc1	-5	/	29	25
O=c1c2ccccc2nnn1CSc1nnc(-c2cccs2)n1Cc1ccccc1	28*	/	17	-21

Screening data as filed in PubChem.
